PfG6PD inh: PfG6PD (Plasmodium falciparum) enzyme inhibition | inhibition, % at 20 µM | PfGluPho enzyme, NADPH resazurin-diaphorase fluorescence | 0.78% of 350,000 active;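 active = inhibition reaching at least a set limit at 20 µM in the primary screen, cut at about 59% in these data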;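 also: 0% = DMSO wells with substrate and 100% = DMSO wells lacking glucose-6-phosphate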
A3A deaminase: blocks human APOBEC3A ssDNA deamination; AID 493011; 0.41% of 330,000 active; P31941; recombinant A3A, FAM/TAMRA ssDNA deamination fluorescence; inhibition, % at 20 µM;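 active = at least 40% inhibition at 20 µM here, with at most 30% in a related deaminase screen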;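 also: plate controls were A3A with DMSO for no effect and wells lacking A3A enzyme for full effect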
Target sequence (P31941 whole entry, looked up): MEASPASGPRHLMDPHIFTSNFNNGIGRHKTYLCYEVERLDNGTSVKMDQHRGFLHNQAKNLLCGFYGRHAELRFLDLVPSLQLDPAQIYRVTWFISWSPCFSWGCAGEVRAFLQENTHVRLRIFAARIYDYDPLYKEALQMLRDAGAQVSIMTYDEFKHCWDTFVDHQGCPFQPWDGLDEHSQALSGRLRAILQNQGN
A3G deaminase: inhibitors of human APOBEC3G DNA deaminase. recombinant A3G, ssDNA deamination FAM/TAMRA fluorescence. inhibition, % at 20 µM. 0.28% of 330,000 active. AID 493012;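 active = inhibition of at least 40% at 20 µM, with no more than 30% in the related APOBEC3A deaminase screen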;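 also: plate controls were DMSO wells with A3G for no effect and wells lacking A3G enzyme for full effect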
M18AAP inhibitor: blocks P. falciparum M18 aspartyl aminopeptidase. inhibition, % at 7.35 µM. 1.2% of 290,000 active. recombinant PfM18AAP, H-Glu-NHMec fluorogenic cleavage. AID 1822;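 active = inhibition above the campaign mean inhibition over all tested compounds plus 3 SD, cut at about 28% in these data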;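 also: 0% = plate median of test compound wells and 100% = 2 mM ZnCl2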
HKDC1 inh: HKDC1 (human) hexokinase inhibition; 0.16% of 340,000 active; recombinant HKDC1, G6PDH/diaphorase resazurin coupled fluorescence; inhibition, % at 20 µM;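 active = inhibition above about 35% when tested at 20 µM, limit read from the data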;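 also: plate controls were DMSO wells with enzyme for no effect and DMSO wells lacking enzyme for full effect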
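Test system: recombinant HKDC1 (HK5) hexokinase enzyme, produced in-house; Amount: enzyme 5 µg/mL final; Buffer or medium: Tris pH 8.0 buffer with MgCl2, Tween-20, BSA, BME; Reagent: glucose and ATP substrates; Doses: 20 µM test compound, 1% DMSO; Incubation: 90 min reaction incubation at room temperature, dark; Detection: resorufin fluorescence at 613 nm.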
SUMO HTRF inh: SUMOylation inhibition. P63279. HTRF SUMOylation assay, SAE1/SAE2 + UBC9, in vitro. inhibition, % at 35 µM. 0.36% of 290,000 active; in the data active = inhibition above about 50%, passing the limit was not always enough
Target sequence (P63279 whole entry, looked up): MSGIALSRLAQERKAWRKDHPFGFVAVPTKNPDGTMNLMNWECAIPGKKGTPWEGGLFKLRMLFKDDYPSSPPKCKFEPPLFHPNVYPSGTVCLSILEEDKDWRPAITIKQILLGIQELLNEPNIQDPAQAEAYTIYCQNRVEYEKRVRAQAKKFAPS
APOBEC3A confirm: confirmation of human APOBEC3A DNA deaminase inhibitors; shares compounds with A3A deaminase; recombinant A3A, ssDNA deaminase UDG fluorescence assay; inhibition, % at 20 µM; 63% of 1,400 active; AID 493151;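 active = inhibition reaching a set limit, 80% of the first screen's cutoff, at 20 µM in any replicate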;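 also: plate controls were DMSO wells with A3A for no effect and wells lacking A3A enzyme for full effect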
UDG ctr A3A: counter-screen for APOBEC3A inhibitors: UDG; 1,000 tested, under 10 active; shares compounds with A3A deaminase; UDG counterscreen, FAM/TAMRA uracil oligo fluorescence; AID 504714; inhibition, % at 20 µM; call rule not given here
Active calls of the source: *; · = no result given. An excerpt weighted towards active compounds, which were near 2.4% of everything screened.

SMILES	PfG6PD inh	A3A deaminase	A3G deaminase	M18AAP inhibitor	HKDC1 inh	SUMO HTRF inh	APOBEC3A confirm	UDG ctr A3A
O=C(Cc1cccs1)NNC(=S)NCc1ccco1	-0.1	77.9*	-6.9	9.3	-5.8	3.3	-3.6	-3.1
Nc1ccc(Nc2ccccc2)c(S(=O)(=O)O)c1	-6.2	66.6*	17.5	10.8	5.1	36.1	56.8*	-0.6
CCCCn1c(SCC(=O)OCC)nc2c(sc(=S)n2-c2ccccc2OC)c1=O	7.3	1.1	-7.7	-7.6	0.9	-10.6	·	·
O=C1NC(=Nc2ccccc2)S/C1=C\c1cccs1	-10.2	-3.6	-8.3	-6.5	-0.4	27.5	·	·
Cc1cc(C)nc(SCc2nnc(SCC(=O)Nc3ccc(Cl)c(C(F)(F)F)c3)o2)n1	44.6	69.6*	-2.3	-8.4	7.6	1.3	-3.1	19.2
CC1CCN(C(=O)c2ncn(C)c2C(=O)N2CCC(C)CC2)CC1	5.0	54.6*	19.5	·	-4.8	·	69.5*	-1.6
CSc1nc2c(c(=O)[nH]c(=O)n2C)n1Cc1ccccc1Cl	11.4	-3.6	-7.2	-0.7	0.4	10.5	·	·
COc1ccc(C(=O)Nc2ccc3c4c(cccc24)CC3)cc1	45.0	0.8	-4.9	2.3	-11.1	-8.1	·	·
Cc1cccc(C)c1NC(=O)CSc1nnc(NC(=O)c2ccccc2C(=O)O)s1	-28.0	63.8*	16.7	-10.4	-5.0	17.7	16.8	·
O=[N+]([O-])c1ccc(NN=Cc2cccc(O)c2)nc1	31.2	·	·	·	-0.9	·	·	·
CC(C)CCNC(=O)C1CC(c2cccc([N+](=O)[O-])c2)=NO1 (stereo unspecified)	2.4	1.0	-4.1	-8.2	-7.0	11.8	·	·
CCOc1ccccc1OCCC(=O)OCC(=O)Nc1c(C)cc(C)cc1C	9.1	62.0*	9.9	·	-1.9	·	23.1	·
COCc1cc(C)nc(Sc2nc3c(c(=O)n(C)c(=O)n3C)n2C)c1C#N	7.8	49.7*	12.5	-0.6	-0.8	3.4	44.0*	-3.0
O=C(Nc1nnc(S(=O)(=O)N2CCCCCC2)s1)c1ccccc1Br	2.7	-2.4	0.3	-2.5	1.5	20.4	·	·
Cc1onc(-c2ccccc2)c1C(=O)NC(=S)NNC(=O)c1ccncc1	-34.2	-0.1	-5.6	9.8	7.3	13.5	·	·
Cn1cc(/C=C2/SC(=O)N(CC(=O)Nc3ccc4c(c3)OCO4)C2=O)c2ccccc21	-21.2	-2.9	-0.7	-2.6	-5.1	32.5	·	·
Fc1ccccc1Sc1ccccc1CNC1=NCCN1	16.4	62.9*	-4.1	-11.7	9.4	-10.0	90.9*	-0.5
O=C(Nc1nc(-c2ccco2)c(-c2ccco2)s1)C1CC(=O)N(c2ccc3c(c2)OCCO3)C1 (stereo unspecified)	48.6	49.2*	27.2	14.9	14.9	82.9*	36.7*	-4.2
COCc1cccc(N2C(=O)CC(C3C=C(C)C4C(=O)N(c5cccc(COC)c5)C(=O)C4C3)C2=O)c1 (stereo unspecified)	2.3	3.2	-1.8	1.4	-8.4	-8.5	·	·
C=CCN(CC=C)C(=S)Nc1ccc2nsnc2c1	7.3	0.4	-4.3	1.1	3.5	87.2	·	·
CCOCc1cnc(C)nc1NCC(=O)c1c(C)[nH]c2cc(C)ccc12	-7.8	55.8*	27.4	-7.0	-9.9	0.7	64.2*	0.8
CC(O)CCC(=O)NNC(=S)Nc1ccccc1 (stereo unspecified)	9.4	-3.3	-9.3	21.3	-3.3	14.0	·	·
O=C(CN1C(=O)S/C(=C/c2ccccn2)C1=O)N1CCOCC1	-1.3	57.4*	3.5	5.6	-3.5	3.1	2.1	·
Cc1cccc(NC(=O)CNC(=O)Cn2ncc(Cl)c(Cl)c2=O)c1C	-4.9	49.0*	19.9	·	5.5	·	38.2*	2.2
Cc1ccc2c(c1)N(C)/C(=C/c1cccc[n+]1C)S2	-3.8	66.9*	22.9	-7.5	-4.3	-1.4	90.8*	1.4
